# Compound activity from PubChem BioAssay.
# hERG rescue: hERG (human) protection from proarrhythmic block | Q12809 | activation (rescue from dofetilide block), less the hit threshold, % at 10 µM | actives 0.51% (n = 310,000) | CHO-hERG, FluxOR thallium flux, dofetilide IC70 present | AID 1511;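 active means activation above the mean of controls blocked by dofetilide plus 5 SD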;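 further: thallium influx through hERG after potassium depolarization seen as dye fluorescence rise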
# KCNK3 block: human KCNK3 channel inhibition, primary screen; O14649; CHO-KCNK3 thallium flux, FluxOR fluorescence; hits give low values; B-score at 10 µM; actives 0.84% (n = 340,000);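 active means B-score under library mean minus 4 SD, starting fluorescence ratio at most library mean plus 5 SD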;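 further: more negative B-score means stronger inhibition of thallium flux through KCNK3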
# KCNK9 inh: human KCNK9 channel inhibition. HEK293 KCNK9, FluxOR thallium flux fluorescence; hits give low values. actives 1.2% (n = 310,000). B-score at 10 µM;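 active means ratio B-score over 3 SD below the library mean, with starting fluorescence within 5 SD of its mean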;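 further: negative B-score means less thallium flux so channel inhibition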
# Kir21 inh: inhibitors of mouse Kir2.1 inward-rectifier potassium channel; P35561; HEK293-Kir2.1, FluxOR thallium flux fluorescence; hits give low values; B-score at 10 µM; actives 0.85% (n = 310,000); AID 1672;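 active means fluorescence ratio B-score at or below minus 3 SD of library scores, with starting-brightness B-score within 2 SD, cut at about -4.2 in these data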;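 further: channel flux triggered by added potassium and thallium sulfate stimulus; B-score of peak minus minimum fluorescence over baseline after thallium stimulus; more negative B-score means stronger Kir2.1 block with less thallium influx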
# KCNQ1 inh: inhibitors of human KCNQ1 potassium channel; B-score at 10 µM; actives 1.3% (n = 310,000); CHO-K1 KCNQ1, FluxOR thallium flux fluorescence; hits give high values;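 active means compounds whose thallium flux B-score, printed positive for inhibition, exceeds three library SD while starting fluorescence stays within three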;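 further: channel opened by potassium depolarization with thallium stimulus after 20 min compound exposure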
# Target sequence (P51787 whole entry, looked up): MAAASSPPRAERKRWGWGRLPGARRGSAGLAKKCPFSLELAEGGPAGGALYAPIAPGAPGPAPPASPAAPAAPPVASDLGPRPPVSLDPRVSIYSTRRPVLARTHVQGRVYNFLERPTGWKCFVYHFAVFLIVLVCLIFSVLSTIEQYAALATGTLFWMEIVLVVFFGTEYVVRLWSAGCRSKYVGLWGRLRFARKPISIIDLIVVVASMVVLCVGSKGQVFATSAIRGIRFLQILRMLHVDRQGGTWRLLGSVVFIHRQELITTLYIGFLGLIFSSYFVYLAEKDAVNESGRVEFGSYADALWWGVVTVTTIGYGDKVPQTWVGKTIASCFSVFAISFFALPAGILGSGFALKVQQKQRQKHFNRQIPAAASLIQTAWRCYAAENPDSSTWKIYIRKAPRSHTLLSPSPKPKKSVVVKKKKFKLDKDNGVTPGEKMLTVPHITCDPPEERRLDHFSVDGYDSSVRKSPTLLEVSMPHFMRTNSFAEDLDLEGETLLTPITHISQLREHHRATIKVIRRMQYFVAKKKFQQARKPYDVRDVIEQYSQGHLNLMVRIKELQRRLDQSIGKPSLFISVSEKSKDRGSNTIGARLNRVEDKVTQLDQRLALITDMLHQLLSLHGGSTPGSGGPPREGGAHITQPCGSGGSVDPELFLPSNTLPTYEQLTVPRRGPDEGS
# KCNQ1 pot: potentiates or activates the human KCNQ1 potassium channel. actives 0.35% (n = 310,000). B-score at 10 µM. P51787. CHO-K1 KCNQ1, thallium flux FluxOR fluorescence; hits give high values. AID 2648;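 active means fluorescence ratio B-score, a plate-corrected score, at least three library SD, with initial intensity B-score within 5 SD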
#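 Assay system: CHO-K1 cells stably expressing KCNQ1. Medium: assay buffer for compound exposure, DMSO matched across wells. Timing: 37 °C overnight plating, 90-min dark dye load, 20-min compound pretreatment. Signal: kinetic FluxOR fluorescence, 10 s baseline plus 110 s post-stimulus.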
# Active calls of the source: *; i = inactive; . = not tested or not shown. Compounds with a hit are over-represented: about 3.7% of the library has one in this group of screens.
SMILES,hERG rescue,KCNK3 block,KCNK9 inh,Kir21 inh,KCNQ1 inh,KCNQ1 pot
COc1ccc(CC(C)NCCC(c2ccccc2)c2ccccc2)cc1 (stereo not given),-28.0,i,i,-3.12,6*,i
CC(NCc1ccccc1C(F)(F)F)C(O)c1ccccc1 (stereo not given),-4.8,i,i,1.62,i,i
Cc1ccc(C(C)C)c(OCC#CCN2CCCC2)c1,-13.6,i,i,-4.21*,i,i
CC(=O)OC(C)(C)/C=C/C(=O)C(C)(O)C1[C@H](O)C[C@@]2(C)C3CC=C4C(CC[C@@H](O)C4(C)C)[C@]3(CO)C(=O)C[C@]12C (stereo not given in full),3.4,i,i,-1.15,i,13*
COc1cc(CN2CC=C(c3ccc(F)cc3)CC2)cc(OC)c1,-5.8,i,i,-0.71,i,i
c1ccc(-c2ccc(-c3n(-c4ccccn4)c4ccccc4[n+]3-c3ccccn3)cc2)cc1,-31.1,i,i,-1.46,9*,i
CCCCNC(C)Cc1ccccc1 (stereo not given),.,i,.,.,.,.
CCCC(=O)NC(Oc1ccc(OC)cc1)C(Cl)(Cl)Cl (stereo not given),-6.5,i,i,-5.67*,i,i
O=C(CCC(=O)N1C[C@H]2C[C@@H](C1)c1cccc(=O)n1C2)NCc1ccc(F)cc1,.,i,.,.,.,.
CCc1cc(=O)oc2cc(OCC(=O)N3C[C@H]4C[C@@H](C3)c3cccc(=O)n3C4)ccc12,-4.9,i,i,0.61,i,i
COc1ccc(C)cc1NC1=NC(C)(C)CS1,-11.4,i,i,-0.88,i,i
N#CC1=C(N)Oc2cc(O)ccc2C1c1ccc2c(c1)OCO2 (stereo not given),-10.7,i,-7.52*,0.19,i,i
CCCCn1c(=O)c(C(=O)Nc2cnccn2)c(O)c2ccccc21,-40.0,i,i,0.03,9*,i
CCOc1cc(CNC(C)C(O)c2ccccc2)cc(Cl)c1OCC (stereo not given),-7.6,i,i,-5.58*,i,i
CC(C)CCNC(=O)c1cc(C(=O)c2cc(F)ccc2O)cn(CCC(C)C)c1=O,-5.5,i,i,-1.22,i,i
C/C1=C\[C@@H](C)C/C=C/[C@H]2[C@@H]3O[C@]3(C)[C@@H](C)[C@H]3[C@H](Cc4c[nH]c5ccccc45)NC(=O)[C@]32C(=O)/C=C/C(=O)[C@@H]1O,-0.6,i,i,-2.06,i,22*
COC(=O)C(C)Oc1cc(C)cc2oc(=O)c3c(c12)CCCC3 (stereo not given),-5.8,-9.19*,i,-2.35,i,i
CCOC(=O)c1c(C)n(Cc2ccccc2)c2ccc(OCC(O)CNC(C)(C)C)cc12 (stereo not given),-16.0,i,i,-1.01,i,i
O=[N+]([O-])c1ccccc1-c1cc(-c2ccccc2)cc(-c2ccccc2)[n+]1Cc1ccccc1Cl,-29.8,.,-8*,-9.13*,8*,i
CC(C)(C)c1cc([N+](=O)[O-])cc(C(C)(C)C)c1O,-17.9,.,i,-1.31,6*,i
CC(NCc1ccc(Cl)c(Cl)c1)C(O)c1ccccc1 (stereo not given),-6.3,i,i,-4.6*,i,i
CC/C(=N\NC(=O)c1ccccc1)c1c(O)n(C2CCCCC2)c(=O)[nH]c1=O,-14.0,i,i,1.14,7*,i
O=C1CN(O)C(c2ccccc2)=c2cc(Cl)ccc2=N1,-2.9,i,i,1.03,i,i
CC(NS(C)(=O)=O)c1nnc2n1-c1ccc(Br)cc1C(c1ccccc1Cl)=NC2 (stereo not given),-3.0,i,i,-0.43,i,i
CCOc1cc(CNCCc2c[nH]c3ccccc23)cc(Cl)c1OCC,-17.9,i,i,-7.58*,i,i
SMILES,hERG rescue,KCNK3 block,KCNK9 inh,Kir21 inh,KCNQ1 inh,KCNQ1 pot
CCC(=O)Nc1ccc(Cl)c(Cl)c1,.,i,.,.,.,.
COc1cccc(CNCCc2ccccc2)c1OC,-7.9,i,i,1.95,i,i
COc1cccc(CC(=O)N2CCN(Cc3cccc(Cl)c3)CC2)c1,-4.9,i,i,-0.25,i,8*
CCOc1ccc(NC(=O)N2C[C@H]3C[C@@H](C2)c2cccc(=O)n2C3)cc1,0.1,i,i,0.27,i,i
CC(NCc1ccccc1Cl)C(O)c1ccccc1 (stereo not given),-5.8,i,i,-5.65*,i,i
COc1c(C=C2C(=O)NC(=O)NC2=O)c(CCN(C)C(=O)c2ccccc2)cc2c1OCO2,-8.8,i,i,-4.51*,i,i
CCOc1ccc(-c2cc(C)[n+](CCc3ccc(OC)c(OC)c3)c(-c3ccc(OCC)cc3)c2)cc1,-27.6,i,i,-3.16,10*,i
COc1ccccc1OCC(=O)N1CCCC(N(C)Cc2ccccc2)C1 (stereo not given),-7.6,i,i,-2.13,i,i
COc1ccc(Br)cc1CNCCc1ccc2c(c1)OCO2,-6.4,i,i,-4.51*,i,i
Cc1nc2c(c(=O)[nH]1)C(c1ccc([N+](=O)[O-])cc1)c1c(c3ccccc3oc1=O)O2 (stereo not given),-3.5,.,i,0.35,i,i
Clc1ccc(Cn2ccnc2)cn1,-11.1,i,i,-0.02,i,i
COC1=C(C)C(=O)C2=C(C1=O)C(CO)N1C(C#N)C3CC4C(C1C2N1CCOC41)N3C (stereo not given),.,i,.,.,.,.
c1ccc2c(CNC3CCCCC3)c[nH]c2c1,-8.3,.,-7.06*,0.01,i,i
COC(=O)C1=C(c2cccc(OCc3ccccc3)c2)C[C@@H]2CC[C@H]1N2C(=O)NCc1ccccc1C(F)(F)F,.,i,.,.,.,.
CCCn1c(C)c(C(=O)c2cccc3ccccc23)c2ccccc21,.,-10.5*,.,.,.,.
Cc1ccc2c(c1)C1CN(C)CCC1N2C(=S)Nc1cccnc1 (stereo not given),-11.1,i,i,0.84,i,i
CC[n+]1c(/C=C/C=C/c2ccc(N(C)C)cc2)sc2ccccc21,-28.7,-10.8*,-6.65*,-4.02,i,i
C=C1C(=O)O[C@@H]2C[C@@H](C)[C@@H]3C=CC(=O)[C@@]3(C)[C@@H](O)[C@H]12,-7.5,i,i,-4.33*,i,i
Cc1ccc(NS(=O)(=O)c2ccc(OCC(=O)N3CCN(C)CC3)cc2)cc1,-15.4,i,i,0.63,i,i
CCN(CC)C(=O)c1ccc(NC(=O)CCCSc2ccccc2)cc1,-15.1,i,i,-0.27,i,i
CN(C)CC#CCn1c2ccccc2c2ccccc21,-7.1,i,i,-5.59*,i,i
CN[C@@H]1C[C@@H](c2ccc(Cl)c(Cl)c2)c2ccccc21,-18.9,.,i,-11.4*,i,i
CC1CCC(NC(=O)CNC(=S)N2CC3CC(C2)c2cccc(=O)n2C3)CC1 (stereo not given),-10.6,i,i,-0.27,i,i
